The source made the active and inactive calls. The calls are words filed in the database; no cut-off is given here.
Assays:
[1] = biological target: Mitogen-activated protein kinase kinase kinase kinase 4 (Homo sapiens) (UniProt O95819); test: Inhibition of human HGK at 10 uM
Procedure, shortened: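 Kinase selectivity panel of 19 protein tyrosine kinases and 30 serine/threonine kinases, run by a contract lab (CEREP). Each compound was tested at a single dose of 10 μM in duplicate.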

MDA-MB-435 [2] = test: Induction of apoptosis in human MDA-MB-435 cells assessed as nuclei fragmentation at 5 uM after 20 hrs by Hoechst 33342 staining-based phase-contrast microscopy; format: functional, cell-based
MDA-MB-435 [3] = test: Induction of apoptosis in human MDA-MB-435 cells assessed as alterations in stress action fibre aggregation at 5 uM after 20 hrs by Hoechst 33342 staining-based […] microscopy; format: functional, cell-based
Procedure, shortened: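 MDA-MB-435 cells were grown for 24 h, then treated with or without 5 μM compound for 20 h. Cells were fixed for 20 min and permeabilised with 0.2% Triton X-100 for 4 min at room temperature. Actin was stained with a mouse anti-actin antibody and an Alexa Fluor 568 anti-mouse antibody, each for 1 h at RT. Nuclei were counterstained with Hoechst 33342, and cells were imaged by confocal microscopy.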

MDA-MB-435 [4] = test: Cytotoxicity against human MDA-MB-435 cells at 5 uM after 24 hrs by MTT assay; format: functional
Procedure, shortened: (§1)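 MDA-MB-435 cells in DMEM/Ham's F12 (1:1) with 10% FCS, 37 °C, 5% CO2. Time course at a fixed 5 µM, incubated 8, 16, 24 or 48 h. Viability then read by MTT reduction (0.5 mg/mL, 4 h), formazan dissolved in EtOH/DMSO, absorbance at 540 nm, as percent living cells.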

MDA-MB-435 [5] = test: Cytotoxicity against human MDA-MB-435 cells at 5 uM by MTT assay; format: functional, cell-based; conditions: TDE = time-dependent effect; procedure, shortened: as §1
T47D = test: Cytotoxicity against human T47D cells after 48 hrs by SRB assay; format: functional
Procedure, shortened: (§2)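 NCI-60 five-dose mode on the full human tumour line panel. Concentrations ran from 100 to 0.01 µM with 48 h continuous exposure. Growth was estimated by SRB protein staining against untreated controls, and IC50 values were derived from the dose–response.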

BT-549 = test: Cytotoxicity against human BT549 cells after 48 hrs by SRB assay; format: functional; conditions: BT-549, 48 h
Procedure, shortened: (§3)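 NCI-60 five-dose testing, 100 to 0.01 µM, under a 48 h continuous-exposure protocol. Growth estimated by SRB protein assay, read spectrophotometrically against untreated controls; IC50 derived from the dose-response.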

[6] = Cytotoxicity against human Hs578T cells after 48 hrs by SRB assay; format: functional; conditions: Hs-578T; procedure, shortened: as §3
PC-3 = test: Cytotoxicity against human PC3 cells after 48 hrs by SRB assay; format: functional; conditions: PC-3, 48 h
Procedure, shortened: (§4)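 NCI-60 five-dose screen: cells exposed continuously for 48 h across 100 to 0.01 µM. Growth or viability estimated by sulforhodamine B protein staining, read spectrophotometrically against untreated controls; IC50 taken from the dose-response.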

SN12C = test: Cytotoxicity against human SN12C cells after 48 hrs by SRB assay; format: functional; procedure, shortened: as §2
RXF 393 = test: Cytotoxicity against human RXF393 cells after 48 hrs by SRB assay; format: functional; conditions: RXF 393, 48 h; procedure, shortened: as §4
ACHN = test: Cytotoxicity against human ACHN cells after 48 hrs by SRB assay; format: functional; procedure, shortened: as §3
OVCAR-8 = test: Cytotoxicity against human OVCAR8 cells after 48 hrs by SRB assay; format: functional; conditions: OVCAR-8, 48 h; procedure, shortened: as §4
[7] = Cytotoxicity against human OVCAR4 cells after 48 hrs by SRB assay; format: functional; conditions: OVCAR-4, 48 h; procedure, shortened: as §4
SK-MEL-28 = test: Cytotoxicity against human SK-MEL-28 cells after 48 hrs by SRB assay; format: functional; conditions: SK-MEL-28, 48 h; procedure, shortened: as §4
MDA-MB-435 [8] = test: Cytotoxicity against human MDA-MB-435 cells after 48 hrs by SRB assay; format: functional, cell-based; conditions: MDA-MB-435, 48 h; procedure, shortened: as §4
Malme-3M = test: Cytotoxicity against human MALME-3M cells after 48 hrs by SRB assay; format: functional; procedure, shortened: as §3
SNB-75 = test: Cytotoxicity against human SNB75 cells after 48 hrs by SRB assay; format: functional; conditions: SNB-75, 48 h; procedure, shortened: as §2
SF-268 = test: Cytotoxicity against human SF268 cells after 48 hrs by SRB assay; format: functional; conditions: SF-268, 48 h; procedure, shortened: as §4
NCI-H522 = test: Cytotoxicity against human NCI-H522 cells after 48 hrs by SRB assay; format: functional; conditions: NCI-H522, 48 h; procedure, shortened: as §4
NCI-H460 = test: Cytotoxicity against human NCI-H460 cells after 48 hrs by SRB assay; format: functional; conditions: NCI-H460, 48 h; procedure, shortened: as §4
RPMI-8226 = test: Cytotoxicity against human RPMI8226 cells after 48 hrs by SRB assay; format: functional; conditions: RPMI-8226, 48 h; procedure, shortened: as §4
MOLT-4 = test: Cytotoxicity against human MOLT4 cells after 48 hrs by SRB assay; format: functional; conditions: MOLT-4, 48 h; procedure, shortened: as §4
HL-60(TB) = test: Cytotoxicity against human HL-60(TB) cells after 48 hrs by SRB assay; format: functional; conditions: HL-60, 48 h
Procedure, shortened: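 NCI-60 human tumour cell line panel; continuous 48 h exposure to five concentrations from 100 to 0.01 µM. Cell growth was read spectrophotometrically by sulforhodamine B protein staining against untreated controls, and […] was taken from the dose–response.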

[9] = Cytotoxicity against human CAL-1 cells assessed as reduction in cell growth at 1 to 10 uM after 48 hrs by MTT assay relative to untreated control; format: functional; set-up: scale not given: the % may be the effect or the level left
Procedure, shortened: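 CAL1 melanoma cells grown in DMEM with 2 mM L-glutamine and 10% FCS at 37 °C, 5% CO2. Seeded at 10^4 cells/well, grown 24 h, then treated 48 h across 100–0.01 μM (compounds dissolved in medium). Read-out: 0.5 mg mL⁻¹ MTT for 4 h, crystals dissolved in EtOH/DMSO 1:1, absorbance at 540 nm.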

[10] = read-out: LC50 (the source's name)

Sequence of Mitogen-activated protein kinase kinase kinase kinase 4 (Homo sapiens) (O95819 2-1239 limits assumed): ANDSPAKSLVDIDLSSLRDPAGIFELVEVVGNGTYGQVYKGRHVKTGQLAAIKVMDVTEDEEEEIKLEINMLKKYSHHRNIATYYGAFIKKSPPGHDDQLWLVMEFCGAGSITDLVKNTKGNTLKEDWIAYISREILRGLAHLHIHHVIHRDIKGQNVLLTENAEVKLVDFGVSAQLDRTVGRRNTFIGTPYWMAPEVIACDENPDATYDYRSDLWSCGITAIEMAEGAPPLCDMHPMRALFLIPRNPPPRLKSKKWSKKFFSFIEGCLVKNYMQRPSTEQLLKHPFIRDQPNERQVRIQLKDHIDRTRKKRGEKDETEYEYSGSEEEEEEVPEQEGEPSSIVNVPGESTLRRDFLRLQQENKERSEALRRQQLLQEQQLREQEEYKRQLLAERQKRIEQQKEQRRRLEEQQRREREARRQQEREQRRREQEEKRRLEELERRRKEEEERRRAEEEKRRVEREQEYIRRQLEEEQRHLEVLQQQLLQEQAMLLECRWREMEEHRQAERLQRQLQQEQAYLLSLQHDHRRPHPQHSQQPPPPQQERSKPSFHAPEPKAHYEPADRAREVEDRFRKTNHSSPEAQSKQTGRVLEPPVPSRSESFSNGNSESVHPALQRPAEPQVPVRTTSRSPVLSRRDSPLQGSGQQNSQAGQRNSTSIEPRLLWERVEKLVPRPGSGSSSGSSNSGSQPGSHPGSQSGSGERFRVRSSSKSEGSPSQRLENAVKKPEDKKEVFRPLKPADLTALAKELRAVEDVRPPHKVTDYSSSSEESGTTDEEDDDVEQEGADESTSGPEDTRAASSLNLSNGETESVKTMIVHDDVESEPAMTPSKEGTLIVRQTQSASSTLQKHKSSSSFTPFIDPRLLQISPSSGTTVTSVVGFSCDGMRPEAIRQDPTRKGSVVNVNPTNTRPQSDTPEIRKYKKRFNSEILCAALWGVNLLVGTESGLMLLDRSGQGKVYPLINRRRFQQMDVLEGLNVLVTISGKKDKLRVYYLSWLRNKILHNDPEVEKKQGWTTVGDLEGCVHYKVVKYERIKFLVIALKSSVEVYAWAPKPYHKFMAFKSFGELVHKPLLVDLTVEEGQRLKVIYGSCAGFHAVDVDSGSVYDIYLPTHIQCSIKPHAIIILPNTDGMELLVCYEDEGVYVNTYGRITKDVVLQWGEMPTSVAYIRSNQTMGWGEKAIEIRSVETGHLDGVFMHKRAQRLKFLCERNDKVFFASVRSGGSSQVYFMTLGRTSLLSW

C[C@@H]1NC(c2ccc(Br)cc2)=Nc2nc3ccccn3c2C1=O
inhibition [1]: 50% | Activity (MDA-MB-435 [2]): Active | Activity (MDA-MB-435 [3]): Active | Activity (MDA-MB-435 [4]): 10% | Activity (MDA-MB-435 [5]): tde | GI50 (T47D): 46.2 µM | TGI (T47D): > 100 µM | CC50 (T47D; [10]): > 100 µM | GI50 (BT-549): 5.49 µM | TGI (BT-549): > 100 µM | CC50 (BT-549; [10]): > 100 µM | GI50 [6]: 2.81 µM | TGI [6]: 52 µM | CC50 [6, 10]: > 100 µM | GI50 (PC-3): 5.7 µM | TGI (PC-3): > 100 µM | CC50 (PC-3; [10]): > 100 µM | GI50 (SN12C): 17.6 µM | TGI (SN12C): > 100 µM | CC50 (SN12C; [10]): > 100 µM | GI50 (RXF 393): 10.2 µM | TGI (RXF 393): 51.8 µM | CC50 (RXF 393; [10]): > 100 µM | GI50 (ACHN): 6.75 µM | TGI (ACHN): > 100 µM | CC50 (ACHN; [10]): > 100 µM | GI50 (OVCAR-8): 17 µM | TGI (OVCAR-8): > 100 µM | CC50 (OVCAR-8; [10]): > 100 µM | GI50 [7]: 17.9 µM | TGI [7]: > 100 µM | CC50 [7, 10]: > 100 µM | GI50 (SK-MEL-28): 9.51 µM | TGI (SK-MEL-28): > 100 µM | CC50 (SK-MEL-28; [10]): > 100 µM | GI50 (MDA-MB-435 [8]): 1.33 µM | IC50 (MDA-MB-435 [8]): 1.3 µM | LC50 (MDA-MB-435 [8]): > 100 µM | TGI (MDA-MB-435 [8]): 7.1 µM | GI50 (Malme-3M): 15.2 µM | TGI (Malme-3M): > 100 µM | CC50 (Malme-3M; [10]): > 100 µM | GI50 (SNB-75): 0.7 µM | TGI (SNB-75): 7.06 µM | CC50 (SNB-75; [10]): > 100 µM | GI50 (SF-268): 17.2 µM | TGI (SF-268): > 100 µM | CC50 (SF-268; [10]): > 100 µM | GI50 (NCI-H522): 3.23 µM | TGI (NCI-H522): 18.4 µM | CC50 (NCI-H522; [10]): > 100 µM | GI50 (NCI-H460): 3.06 µM | TGI (NCI-H460): > 100 µM | CC50 (NCI-H460; [10]): > 100 µM | GI50 (RPMI-8226): 7.31 µM | TGI (RPMI-8226): > 100 µM | CC50 (RPMI-8226; [10]): > 100 µM | GI50 (MOLT-4): 12.8 µM | TGI (MOLT-4): > 100 µM | CC50 (MOLT-4; [10]): > 100 µM | GI50 (HL-60(TB)): 6.49 µM | TGI (HL-60(TB)): > 100 µM | CC50 (HL-60(TB); [10]): > 100 µM

C[C@@H]1NC(c2ccccc2)=Nc2nc3ccccn3c2C1=O
Activity [9]: 20%

— ChEMBL document CHEMBL3124806, “Imidazopyridine-fused [1,3]-diazepinones: synthesis and antiproliferative activity” (Eur J Med Chem, 2014)
